Values after ≈ are worked out from the molar mass of the structure shown. Active and inactive are the calls of the source. The calls are words filed in the database; no cut-off is given here.
Tests used:
Format in all cases: functional, organism-based
[1] = system: Candida maltosa; assay: Antimicrobial activity against Candida maltosa SBUG 700 at 200 ug/disk by agar diffusion method
Procedure, shortened: (§1)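 Agar diffusion per European Pharmacopoeia. Antibiotic medium No. 1 inoculated with cell suspension and poured into plates. Paper disks loaded with 200 µg substance placed on the cooled agar, then prediffused 2 h in a refrigerator. Incubation 18 h at 37 °C (C. maltosa at 27 °C). Inhibition zone diameters read at end of incubation. Penicillin G positive control.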

[2] = system: Staphylococcus aureus; assay: Antimicrobial activity against Staphylococcus aureus ATCC 6538 at 200 ug/disk by agar diffusion method; procedure, shortened: as §1
[3] = system: Escherichia coli; assay: Antimicrobial activity against Escherichia coli ATCC 11229 at 200 ug/disk by agar diffusion method; procedure, shortened: as §1
[4] = system: Influenza A virus; assay: Antiviral activity against influenza A virus infected in MDCK cells
Procedure, shortened: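 Each compound (1.0 mg) was dissolved in 100 µL methanol, then in MEM, giving a 1 mg/mL stock. Compounds were tested at noncytotoxic concentrations against influenza A virus and HSV type I.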

CC(C)[C@@H](C)/C=C/[C@@H](C)[C@H]1CC[C@H]2C3=CCC4CC(=O)CC[C@]4(C)[C@H]3CC[C@]12C (stereo not given in full)
Activity [1]: inactive
Activity [2]: inactive
Activity [3]: inactive

CC(C)[C@@H](C)/C=C/[C@@H](C)[C@H]1CC[C@H]2C3=CC[C@H]4C[C@@H](O)CC[C@]4(C)[C@H]3CC[C@]12C
Activity [1]: inactive
IC50 [4]: 0.78 µg/mL (≈ 1.96 µM)
Activity [2]: inactive
Activity [3]: inactive

C/C(=C\CC[C@@H](C)[C@H]1CC[C@@]2(C)C3=C(CC[C@]12C)[C@@]1(C)CCC(=O)C(C)(C)[C@@H]1CC3=O)CO [GANODERONE A]
Activity [1]: inactive
Activity [4]: inactive
Activity [2]: inactive
Activity [3]: inactive

C/C(C=O)=C\CC[C@@H](C)[C@H]1CC[C@@]2(C)C3=CC[C@H]4C(C)(C)C(=O)CC[C@]4(C)C3=CC[C@]12C [GANODERAL A]
Activity [4]: inactive

C[C@H](CCC1OC1(C)CO)[C@H]1CC[C@@]2(C)C3=C(CC[C@]12C)[C@@]1(C)CCC(=O)C(C)(C)[C@@H]1CC3=O (stereo not given in full) [GANODERONE C]
IC50 [4]: 2.6 µg/mL (≈ 5.52 µM)

C/C(C=O)=C\CC[C@@H](C)[C@H]1CC[C@@]2(C)C3=C(CC[C@]12C)[C@@]1(C)CCC(=O)C(C)(C)[C@@H]1CC3=O [LUCIALDEHYDE B]
Activity [1]: inactive
IC50 [4]: 3 µg/mL (≈ 6.63 µM)
Activity [2]: inactive
Activity [3]: inactive

CC(CC(=O)C[C@@](C)(O)C1=C[C@H](O)[C@]2(C)[C@]1(C)C(=O)C=C1[C@@]3(C)CCC(=O)C(C)(C)[C@@H]3C[C@H]3O[C@@]132)C(=O)O (stereo not given in full)
Activity [1]: inactive
Activity [2]: inactive
Activity [3]: inactive

C/C(=C\CC[C@@H](C)[C@H]1CC[C@@]2(C)C3=CC[C@H]4C(C)(C)C(=O)CC[C@]4(C)C3=CC[C@]12C)CO [GANODEROL A]
Activity [1]: inactive
Activity [4]: inactive
Activity [2]: inactive
Activity [3]: inactive

NC12CC3CC(CC(C3)C1)C2.O=S(=O)(O)O [AMANTADINE SULFATE]
IC50 [4]: 15 µg/mL

Reference: ChEMBL document CHEMBL1151276, “Antiviral Terpenoid Constituents of Ganoderma pfeifferi” (J Nat Prod, 2005)
